# Columns and labels:
# Assay type in all cases: toxicity, cell-based
# U2OS [1] = assay: Multiplex assay against U2OS; conditions: human
# Outline: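 Live cells were stained at seeding with Hoechst33342, BioTracker Green Microtubule Cytoskeleton Dye, MitoTracker Red and Annexin V Alexa Fluor 680, then imaged on a CQ1 microscope at 37°C and 5% CO2 after compound addition. CellPathfinder machine-learning gating split cells into Hoechst high-intensity objects or normal cells. Normal cells were split into healthy, pyknosed or fragmented nuclei, and pyknosed cells into mitotic or apoptotic. Tubulin, mitochondrial-mass and membrane-permeability phenotypes are per cents of healthy-nucleus cells.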
# HEK-293T = assay: Incucyte cell viability with HEK293T; conditions: human, 10 µM, compound concentration 10 uM; note: filed as whole numbers so only -1 and 0 and 1 occur
# Fibroblast = assay: Incucyte cell viability with human fibroblast; conditions: 10 µM, compound concentration 10 uM; note: filed as whole numbers so only -1 and 0 and 1 occur
# U2OS [2] = assay: Incucyte cell viability with U2OS; conditions: human, 10 µM, compound concentration 10 uM; note: filed as whole numbers so only -1 and 0 and 1 occur
# [3] = 12 h, 1 µM, compound concentration 1 uM, replicate 1
# [4] = 12 h, 1 µM, compound concentration 1 uM, replicate 2
# [5] = 12 h, 10 µM, compound concentration 10 uM, replicate 1
# [6] = 12 h, 10 µM, compound concentration 10 uM, replicate 2
# [7] = 24 h, 1 µM, compound concentration 1 uM, replicate 1
# [8] = 24 h, 1 µM, compound concentration 1 uM, replicate 2
# [9] = 24 h, 10 µM, compound concentration 10 uM, replicate 1
# [10] = 24 h, 10 µM, compound concentration 10 uM, replicate 2
# [11] = 48 h, 1 µM, compound concentration 1 uM, replicate 1
# [12] = 48 h, 1 µM, compound concentration 1 uM, replicate 2
# [13] = 48 h, 10 µM, compound concentration 10 uM, replicate 1
# [14] = 48 h, 10 µM, compound concentration 10 uM, replicate 2
# [15] = 6 h, replicate number 1, timepoint 6 hours
# [16] = 12 h, replicate number 1, timepoint 12 hours
# [17] = 18 h, replicate number 1, timepoint 18 hours
# [18] = 24 h, replicate number 1, timepoint 24 hours
structure (smiles),measurement,setting,value
Cl.NC[C@@H]1O[C@H](C23CC4CC(CC(C4)C2)C3)Cc2c1ccc(O)c2O,Population Apoptotic (%),U2OS [1]; [3],60%
same,Population Fragmented Nuclei (%),U2OS [1]; [3],10%
same,Population Healthy Nuclei (%),U2OS [1]; [3],80%
same,Population Hoechst High Intensity Objects (%),U2OS [1]; [3],7%
same,Population Membrane Permeable-Phenotype (%),U2OS [1]; [3],5%
same,Population Mitochondria Different-Phenotype (%),U2OS [1]; [3],11%
same,Population Mitotic Cells (%),U2OS [1]; [3],40%
same,Population Normal (%),U2OS [1]; [3],92%
same,Population Pyknosed Nuclei (%),U2OS [1]; [3],9%
same,Population Tubulin-Different-Phenotype (%),U2OS [1]; [3],6%
same,Total Cell Count,U2OS [1]; [3],116
same,Population Apoptotic (%),U2OS [1]; [4],0%
same,Population Fragmented Nuclei (%),U2OS [1]; [4],6%
same,Population Healthy Nuclei (%),U2OS [1]; [4],91%
same,Population Hoechst High Intensity Objects (%),U2OS [1]; [4],3%
same,Population Membrane Permeable-Phenotype (%),U2OS [1]; [4],2%
same,Population Mitochondria Different-Phenotype (%),U2OS [1]; [4],9%
same,Population Mitotic Cells (%),U2OS [1]; [4],100%
same,Population Normal (%),U2OS [1]; [4],96%
same,Population Pyknosed Nuclei (%),U2OS [1]; [4],2%
same,Population Tubulin-Different-Phenotype (%),U2OS [1]; [4],10%
same,Total Cell Count,U2OS [1]; [4],95
same,Population Apoptotic (%),U2OS [1]; [5],37%
same,Population Fragmented Nuclei (%),U2OS [1]; [5],31%
same,Population Healthy Nuclei (%),U2OS [1]; [5],36%
same,Population Hoechst High Intensity Objects (%),U2OS [1]; [5],8%
same,Population Membrane Permeable-Phenotype (%),U2OS [1]; [5],3%
same,Population Mitochondria Different-Phenotype (%),U2OS [1]; [5],13%
same,Population Mitotic Cells (%),U2OS [1]; [5],62%
same,Population Normal (%),U2OS [1]; [5],92%
same,Population Pyknosed Nuclei (%),U2OS [1]; [5],31%
same,Population Tubulin-Different-Phenotype (%),U2OS [1]; [5],5%
same,Total Cell Count,U2OS [1]; [5],150
same,Population Apoptotic (%),U2OS [1]; [6],52%
same,Population Fragmented Nuclei (%),U2OS [1]; [6],39%
same,Population Healthy Nuclei (%),U2OS [1]; [6],32%
same,Population Hoechst High Intensity Objects (%),U2OS [1]; [6],10%
same,Population Membrane Permeable-Phenotype (%),U2OS [1]; [6],9%
same,Population Mitochondria Different-Phenotype (%),U2OS [1]; [6],22%
same,Population Mitotic Cells (%),U2OS [1]; [6],47%
same,Population Normal (%),U2OS [1]; [6],89%
same,Population Pyknosed Nuclei (%),U2OS [1]; [6],27%
same,Population Tubulin-Different-Phenotype (%),U2OS [1]; [6],27%
same,Total Cell Count,U2OS [1]; [6],76
same,Population Apoptotic (%),U2OS [1]; [7],46%
same,Population Fragmented Nuclei (%),U2OS [1]; [7],11%
same,Population Healthy Nuclei (%),U2OS [1]; [7],79%
same,Population Hoechst High Intensity Objects (%),U2OS [1]; [7],7%
same,Population Membrane Permeable-Phenotype (%),U2OS [1]; [7],2%
same,Population Mitochondria Different-Phenotype (%),U2OS [1]; [7],3%
same,Population Mitotic Cells (%),U2OS [1]; [7],53%
same,Population Normal (%),U2OS [1]; [7],92%
same,Population Pyknosed Nuclei (%),U2OS [1]; [7],9%
same,Population Tubulin-Different-Phenotype (%),U2OS [1]; [7],9%
same,Total Cell Count,U2OS [1]; [7],146
same,Population Apoptotic (%),U2OS [1]; [8],42%
same,Population Fragmented Nuclei (%),U2OS [1]; [8],8%
same,Population Healthy Nuclei (%),U2OS [1]; [8],85%
same,Population Hoechst High Intensity Objects (%),U2OS [1]; [8],2%
same,Population Membrane Permeable-Phenotype (%),U2OS [1]; [8],5%
same,Population Mitochondria Different-Phenotype (%),U2OS [1]; [8],10%
same,Population Mitotic Cells (%),U2OS [1]; [8],57%
same,Population Normal (%),U2OS [1]; [8],97%
same,Population Pyknosed Nuclei (%),U2OS [1]; [8],6%
same,Population Tubulin-Different-Phenotype (%),U2OS [1]; [8],12%
same,Total Cell Count,U2OS [1]; [8],114
same,Population Apoptotic (%),U2OS [1]; [9],76%
same,Population Fragmented Nuclei (%),U2OS [1]; [9],38%
same,Population Healthy Nuclei (%),U2OS [1]; [9],33%
same,Population Hoechst High Intensity Objects (%),U2OS [1]; [9],6%
same,Population Membrane Permeable-Phenotype (%),U2OS [1]; [9],7%
same,Population Mitochondria Different-Phenotype (%),U2OS [1]; [9],7%
same,Population Mitotic Cells (%),U2OS [1]; [9],23%
same,Population Normal (%),U2OS [1]; [9],93%
same,Population Pyknosed Nuclei (%),U2OS [1]; [9],27%
same,Population Tubulin-Different-Phenotype (%),U2OS [1]; [9],17%
same,Total Cell Count,U2OS [1]; [9],161
same,Population Apoptotic (%),U2OS [1]; [10],92%
same,Population Fragmented Nuclei (%),U2OS [1]; [10],50%
same,Population Healthy Nuclei (%),U2OS [1]; [10],29%
same,Population Hoechst High Intensity Objects (%),U2OS [1]; [10],18%
same,Population Membrane Permeable-Phenotype (%),U2OS [1]; [10],26%
same,Population Mitochondria Different-Phenotype (%),U2OS [1]; [10],26%
same,Population Mitotic Cells (%),U2OS [1]; [10],7%
same,Population Normal (%),U2OS [1]; [10],81%
same,Population Pyknosed Nuclei (%),U2OS [1]; [10],20%
same,Population Tubulin-Different-Phenotype (%),U2OS [1]; [10],26%
same,Total Cell Count,U2OS [1]; [10],80
same,Population Apoptotic (%),U2OS [1]; [11],33%
same,Population Fragmented Nuclei (%),U2OS [1]; [11],8%
same,Population Hoechst High Intensity Objects (%),U2OS [1]; [11],6%
same,Population Membrane Permeable-Phenotype (%),U2OS [1]; [11],0%
same,Population Mitochondria Different-Phenotype (%),U2OS [1]; [11],14%
same,Population Mitotic Cells (%),U2OS [1]; [11],66%
same,Population Normal (%),U2OS [1]; [11],93%
same,Population Pyknosed Nuclei (%),U2OS [1]; [11],9%
same,Population Tubulin-Different-Phenotype (%),U2OS [1]; [11],12%
same,Total Cell Count,U2OS [1]; [11],198
same,Population Apoptotic (%),U2OS [1]; [12],57%
same,Population Fragmented Nuclei (%),U2OS [1]; [12],11%
same,Population Healthy Nuclei (%),U2OS [1]; [12],82%
same,Population Hoechst High Intensity Objects (%),U2OS [1]; [12],3%
same,Population Membrane Permeable-Phenotype (%),U2OS [1]; [12],3%
same,Population Mitochondria Different-Phenotype (%),U2OS [1]; [12],21%
same,Population Mitotic Cells (%),U2OS [1]; [12],42%
same,Population Normal (%),U2OS [1]; [12],96%
same,Population Pyknosed Nuclei (%),U2OS [1]; [12],5%
same,Population Tubulin-Different-Phenotype (%),U2OS [1]; [12],13%
same,Total Cell Count,U2OS [1]; [12],127
same,Population Apoptotic (%),U2OS [1]; [13],84%
same,Population Fragmented Nuclei (%),U2OS [1]; [13],33%
same,Population Healthy Nuclei (%),U2OS [1]; [13],33%
same,Population Hoechst High Intensity Objects (%),U2OS [1]; [13],13%
same,Population Membrane Permeable-Phenotype (%),U2OS [1]; [13],20%
same,Population Mitochondria Different-Phenotype (%),U2OS [1]; [13],16%
same,Population Mitotic Cells (%),U2OS [1]; [13],16%
same,Population Normal (%),U2OS [1]; [13],86%
same,Population Pyknosed Nuclei (%),U2OS [1]; [13],32%
same,Population Tubulin-Different-Phenotype (%),U2OS [1]; [13],37%
same,Total Cell Count,U2OS [1]; [13],180
same,Population Apoptotic (%),U2OS [1]; [14],91%
same,Population Fragmented Nuclei (%),U2OS [1]; [14],50%
same,Population Healthy Nuclei (%),U2OS [1]; [14],27%
same,Population Hoechst High Intensity Objects (%),U2OS [1]; [14],34%
same,Population Membrane Permeable-Phenotype (%),U2OS [1]; [14],80%
same,Population Mitochondria Different-Phenotype (%),U2OS [1]; [14],53%
same,Population Mitotic Cells (%),U2OS [1]; [14],8%
same,Population Normal (%),U2OS [1]; [14],65%
same,Population Pyknosed Nuclei (%),U2OS [1]; [14],22%
same,Population Tubulin-Different-Phenotype (%),U2OS [1]; [14],66%
same,Total Cell Count,U2OS [1]; [14],82
same,Growth Rate,"HEK-293T; 0 h, replicate number 2, timepoint 0 hours",1
same,Growth Rate,HEK-293T; [15],0
same,Growth Rate,HEK-293T; [16],0
same,Growth Rate,HEK-293T; [17],0
same,Growth Rate,HEK-293T; [18],0
same,Growth Rate,Fibroblast; [15],0
same,Growth Rate,Fibroblast; [16],0
same,Growth Rate,Fibroblast; [17],0
same,Growth Rate,Fibroblast; [18],0
same,Growth Rate,U2OS [2]; [15],0
same,Growth Rate,U2OS [2]; [16],0
same,Growth Rate,U2OS [2]; [17],0
same,Growth Rate,U2OS [2]; [18],0

# From ChEMBL document CHEMBL4689842, “EUbOPEN Chemogenomics Library wave 1” (2021)
